Test system: DIO C57BL/6 mice, hepatic G6Pase mRNA, 15 mg/kg ip 6 d
Assay: liver G6Pase and PEPCK expression, blood glucose – diet-induced obese mice, pyruvate tolerance test, powder sample, in vivo study for RORA inverse agonist project, late-stage follow-up (AID 504899)
Conditions: stronger effect = lower value
Summary of the method: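 Test system: obese high-fat-fed male C57BL/6 mice, 30 weeks old. Control set: vehicle-dosed obese mice as reference. Doses: 15 mg/kg ip b.i.d. for 6 days. Schedule: 6 h fasting, glucose 0–60 min after pyruvate. Measured by: glucometer blood glucose plus liver gene mRNA. Probe or stimulus: pyruvate 2 g/kg ip.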

O=S(=O)(Nc1ccc(C(O)(C(F)(F)F)C(F)(F)F)cc1)c1cccs1
PEPCK mRNA expression (DIO C57BL/6 mice, 15 mg/kg ip 6 d, measured here: hepatic PEPCK mRNA, % control): 51% | blood glucose (DIO C57BL/6 mice, 15 mg/kg ip 6 d, measured here: pyruvate tolerance test blood glucose): 76% | G6Pase mRNA expression (dose or concentration not given here): 52%
